# Hits are enriched below; roughly 29% of the tested compounds scored in any of these assays.
# CYP2C9 inhib: blockers of cytochrome P450 2C9 activity – biochemical, luminescence, ADME assay, primary screen. P11712. CYP2C9 Supersomes, luciferin-H conversion. inhibition, % at 5 µM. 96,000 compounds, 20% hits. AID 777, 2007;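 active = blocking of liver enzyme CYP2C9 beyond about 50% at 5 µM, limit read from the data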
# CYP2C19 inh: blockers of cytochrome P450 2C19 activity – biochemical, luminescence, ADME assay, primary screen | P33261 | CYP2C19 Supersomes, luciferin-H EGE luminescence, 30 min | inhibition, % at 5 µM | 96,000 compounds, 21% hits | AID 778, 2007;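 active = CYP2C19 inhibition above a set limit at 5 µM in the primary screen, cut at about 50% in these data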;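 also: plate controls were negative control wells for no effect and 2.5 mM tranylcypromine positive control for full effect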
# Target sequence (P33261 whole entry, looked up): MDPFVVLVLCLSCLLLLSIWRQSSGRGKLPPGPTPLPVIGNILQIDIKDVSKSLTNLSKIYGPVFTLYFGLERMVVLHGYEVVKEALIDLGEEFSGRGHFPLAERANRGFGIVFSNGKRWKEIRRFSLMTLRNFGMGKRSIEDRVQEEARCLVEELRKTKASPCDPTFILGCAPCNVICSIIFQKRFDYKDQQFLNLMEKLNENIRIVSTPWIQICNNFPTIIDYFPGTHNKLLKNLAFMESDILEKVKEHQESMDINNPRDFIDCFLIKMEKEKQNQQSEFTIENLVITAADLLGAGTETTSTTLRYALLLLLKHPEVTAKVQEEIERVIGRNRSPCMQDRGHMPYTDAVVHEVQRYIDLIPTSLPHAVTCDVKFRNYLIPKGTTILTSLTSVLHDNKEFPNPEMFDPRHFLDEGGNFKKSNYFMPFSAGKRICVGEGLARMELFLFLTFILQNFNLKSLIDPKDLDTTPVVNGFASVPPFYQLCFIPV
# CYP2C19 activ: human CYP2C19 activators, primary screen, biochemical, luminescence; Cytochrome P450 2C19 (Homo sapiens), P33261; recombinant CYP2C19, luciferin-H EGE luminescence; stronger effect = higher value; 0 = fully inhibited enzyme, 1 = untreated enzyme; activation factor at 5 µM; 96,000 tested, under 10 active; AID 1025, 2008;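 active = activation factor of at least 2 at 5 µM in the primary screen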;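 also: 0 = wells with 2.5 mM tranylcypromine and 1 = vehicle-only wells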
# Ecoli WT expand: growth inhibitors of wild-type E. coli, primary screen, strain BW25113, expanded library, OD600; 98,000 compounds, 0.15% hits; OD600 absorbance; growth inhibition, % at 100 µM;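 active = growth inhibition above about 50% at one test dose, limit read from the data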;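 also: growth measured after 20 h incubation at 37 °C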
# CYP2C9 act: human CYP2C9 activators, primary screen, biochemical, luminescence; recombinant CYP2C9, luciferin-H conversion; stronger effect = higher value; factor 1 = untreated enzyme, 0 = blocked; activation factor at 5 µM; 96,000 compounds, 1.4% hits; AID 1024, 2008;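 active = activation factor of 2 or more for CYP2C9 at a 5 µM dose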;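 also: 0 = sulfaphenazole-blocked wells and 1 = vehicle-only wells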
# Ecoli tolC: growth inhibitors of E. coli tolC mutant, primary screen, strain BW25113 ΔtolC::kan, 384-well | OD615 | growth inhibition, % at 10 µM (by protocol) | 65,000 compounds, 2.2% hits | AID 573, 2007;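 active = growth inhibition at or above a cutoff equal to the mean over every tested compound plus 3 SD, cut at about 60% in these data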;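 also: growth measured after 20 h incubation at 37 °C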
#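 Material: E. coli BW25113 ΔtolC::kan, tolC deletion mutant strain. Measure: percent growth inhibition. Schedule: 37 °C, 20 h exposure. Doses: single-point testing at 10 µM. Signal: A615 absorbance measurement. Buffer or medium: kanamycin-containing LB broth (50 µg/mL).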
# * marks the source's active call; other numbers are inactive results; · = not tested or not shown.
SMILES,CYP2C9 inhib,CYP2C19 inh,CYP2C19 activ,Ecoli WT expand,CYP2C9 act,Ecoli tolC
CCOc1ccccc1NC(=O)Cn1cnc2c(nnn2-c2cccc(OC)c2)c1=O,·,·,·,-2,·,-2
Cc1ccc2c(c1)[C@H]1OCC[C@H]1[C@@H](c1ccncc1)N2,84*,100*,0,-4,0.2,-7
CC(C)(C)c1ccccc1OCCOCCSc1ncccn1,-18,-35,1.4,7,1.2,·
COc1ccc(OC2C(=O)N(c3ccc(F)cc3)C2c2ccc(OC)c(OC)c2)cc1 (stereo not given),7,3,1,-10,0.9,·
O=C(COc1ccc(Br)cc1CO)Nc1ccccc1,71*,89*,0.1,12,0.3,·
O=C(O)CC(C(=O)Nc1ccc(Cl)c(Cl)c1)C1CCCO1 (stereo not given),-10,5,1,-5,1.1,·
Cc1ccccc1N(CC(=O)NCCSCc1ccco1)S(C)(=O)=O,68*,74*,0.3,2,0.3,-4
O=C(Nc1cccnc1)c1cc(-c2ccc3c(c2)OCO3)on1,3,3,1,-5,1,-14
O=S(=O)(c1ccc2c(c1)OCCO2)N1CCC(n2cnc3cc(F)ccc32)CC1,43,78*,0.2,-12,0.6,36
COc1ccccc1NC(=O)CSC(N)=O,21,30,0.7,0,0.8,·
COC(=O)c1scc(C)c1N/N=C(\C)c1cc(F)c(Cl)cc1F,-10,-17,1.2,-23,1.1,·
COC(=O)c1cccc(NC(=O)/C=C/c2cccc([N+](=O)[O-])c2)c1,-7,2,1,-5,1.1,·
Cc1ccc(NC(=O)/C(=C\c2ccccc2)NC(=O)/C=C/c2ccccc2)cc1,39,0,1,-11,0.6,·
CCNC(=S)NNC(=O)c1cc(-c2ccccc2C)nc2ccccc12,60*,0,1,-5,0.4,·
COc1ccc(CNC(=O)C(C)N=C2NS(=O)(=O)c3ccccc32)cc1OC (stereo not given),15,8,0.9,1,0.8,·
COc1ccc(-c2noc(-c3cc(C)cc(C)c3)n2)cc1OC,-77,8,0.9,-9,1.8,-7
CC(C)CC(=O)N1CCN(S(=O)(=O)c2ccccc2)CC1,-6,26,0.7,-7,1.1,·
COC(=O)COc1ccc(S(=O)(=O)NCC2CCCO2)cc1Cl (stereo not given),-6,17,0.8,2,1.1,-9
O=[N+]([O-])c1ccc2c(c1)C(N1CCOCC1)/C(=C/COc1ccc(Cl)cc1Cl)O2 (stereo not given),77*,45,0.6,-11,0.2,·
N=C1C(c2nc3ccccc3c(=O)[nH]2)=C(O)CN1c1ccccc1,-116,12,0.9,-1,2.2*,·
CCOC(=O)C1C(=O)CC(C)(O)C(C(=O)OCC)C1c1cccc(OC(F)(F)C(F)F)c1 (stereo not given),90*,86*,0.1,-14,0.1,1
COc1ccc(NS(=O)(=O)c2ccc3c(c2)n(C)c(=O)n3C)cc1,74*,27,0.7,-15,0.3,·
Cc1cc(=O)[nH]c(N2CCc3ccccc3C2)n1,-13,28,0.7,2,1.1,·
CCOC(=O)c1cnc(Nc2nc3ccccc3o2)nc1CN1CCN(c2ccccc2)CC1,·,·,·,·,·,4
COc1cc(C(=O)N2CCCC(c3nc(-c4cccs4)no3)C2)cc(OC)c1OC (stereo not given),47,56*,0.4,2,0.5,7
SMILES,CYP2C9 inhib,CYP2C19 inh,CYP2C19 activ,Ecoli WT expand,CYP2C9 act,Ecoli tolC
COc1ccc(Cl)cc1NC(=O)CN1CCC(n2nnc3cc(C)ccc32)CC1,-29,94*,0.1,-5,1.3,8
COc1ccc(C2C(C(=O)c3ccco3)=C(O)C(=O)N2CCc2ccccc2)cc1OC (stereo not given),33,4,1,-4,0.7,6
N#Cc1ccc(-c2ccccc2)nc1SCC(=O)c1cccc(Cl)c1,63*,31,0.7,-9,0.4,·
Cc1cc(/C=C(\C#N)C(=O)NCc2ccco2)c(C)n1C1CCCC1,22,-23,1.2,3,0.8,·
Cc1ccc(Nc2nnc(SCC(=O)NCc3ccco3)s2)cc1,58*,44,0.6,-5,0.4,2
C=CCNc1nc(-c2ccc(OC)cc2OC)cs1,-8,57*,0.4,9,1.1,-2
CC(C)CCSc1nc2c(c(=O)[nH]c(=O)n2C)n1CCCc1ccccc1,6,-7,1.1,-12,0.9,23
CNC(=O)NC(=O)CSc1nnc(-c2ccco2)n1Cc1ccccc1,-6,-11,1.1,-8,1.1,·
CC(=O)c1ccc2c(c1)C1C=CCC1C(c1ccncc1)N2 (stereo not given),90*,92*,0.1,5,0.1,·
O=C(Cc1cccc2ccccc12)Nc1ccc(-c2cc3ccccc3oc2=O)cc1,37,-2,1,-17,0.6,·
O=C1c2ccccc2C(=O)N1Cc1ccc2c(c1)OCO2,-39,54*,0.5,-1,1.4,0
CC(C)Sc1nc(N2CCOCC2)c2c3c(sc2n1)COC(C)(C)C3,58*,36,0.6,-8,0.4,·
CCOC(=O)Nc1ccc(=O)n(Cc2c(Cl)cccc2Cl)c1,53*,23,0.8,2,0.5,·
CCOC(=O)c1cnc(SCc2ccccc2)nc1N,-4,14,0.9,1,1,16
O=C(CN1C(=O)NC2(CCc3ccccc32)C1=O)c1ccc2c(c1)OCCO2 (stereo not given),96*,58*,0.4,4,0,15
Cc1ccc(-c2nnc(CSc3nnc(C)s3)o2)cc1,4,17,0.8,5,1,14
CCNC(=S)NC1CC2CCC(C1)N2Cc1ccccc1 (stereo not given),9,52*,0.5,0,0.9,·
CS(=O)(=O)N(CC(=O)O)c1cc(Cl)cc(Cl)c1,-14,-13,1.1,-8,1.1,-8
CCCOc1ccc(N2C(=O)CC(N(CCC)C(=O)CCC(=O)O)C2=O)cc1 (stereo not given),-16,-9,1.1,-7,1.2,10
Cc1sc2nc(CN(Cc3cccs3)C(=O)C3CC3)[nH]c(=O)c2c1C,88*,97*,0,2,0.1,33
CC1=CC(C)(C)N(C(=O)CSc2ncn[nH]2)c2ccc(C)cc21,55*,89*,0.1,-2,0.4,·
COc1ccc2nc(NC(=O)Cc3cccs3)sc2c1,49,33,0.7,6,0.5,·

# From PubChem
